Reference: ChEMBL document CHEMBL3272114, “Antimalarials. 10. Synthesis of 4-substituted primaquine analogues as candidate antimalarials” (J Med Chem, 1977)
Calls of active or inactive are those of the source. No cut-off for these calls is given here.

Legend:
Plasmodium berghei [1] = test: Antimalarial activity against Plasmodium berghei infected in mouse assessed as change in mean survival time at 20 mg/kg, sc by Rane test; format: functional; conditions: route subcutaneous
Summary of the method: (§1)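 Mice were infected with P. berghei 3 days before drug. The compound was usually given subcutaneously in sesame or peanut oil at 20 to 640 mg/kg. Activity was read as the extension of mean survival time (ΔMST, days) of treated mice over infected controls.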

Plasmodium berghei [2] = test: Antimalarial activity against Plasmodium berghei infected in mouse assessed as disease cure at 320 mg/kg, sc by Rane test; format: functional, organism-based; parameters: dose 320 mg/kg
Plasmodium berghei [3] = test: Antimalarial activity against Plasmodium berghei infected in mouse assessed as disease cure at 640 mg/kg, sc by Rane test; format: functional, organism-based; parameters: dose 640 mg/kg
Plasmodium berghei [4] = test: Antimalarial activity against Plasmodium berghei infected in mouse assessed as change in mean survival time at 80 mg/kg, sc by Rane test; format: functional; conditions: route subcutaneous; summary of the method: as §1
Plasmodium berghei [5] = test: Antimalarial activity against Plasmodium berghei infected in mouse assessed as change in mean survival time at 40 mg/kg, sc by Rane test; format: functional; conditions: route subcutaneous; summary of the method: as §1
Mus musculus [6] = test: Toxicity in mouse infected with Plasmodium berghei assessed as animal death at 640 mg/kg, sc; format: organism-based; parameters: dose 640 mg/kg, route subcutaneous; conditions: in vivo
Plasmodium berghei [7] = test: Antimalarial activity against Plasmodium berghei infected in mouse assessed as disease cure at 160 mg/kg, sc by Rane test; format: functional, organism-based; parameters: dose 160 mg/kg
Plasmodium cynomolgi [8] = test: Antimalarial activity against Plasmodium cynomolgi infected in rhesus monkey at 1 mg/kg administered daily for 7 days; format: functional, organism-based; parameters: dose 1 mg/kg
Plasmodium cynomolgi [9] = test: Antimalarial activity against Plasmodium cynomolgi infected in rhesus monkey at 0.50 mg/kg administered daily for 7 days; format: functional, organism-based; parameters: dose 0.5 mg/kg
Plasmodium cynomolgi [10] = test: Antimalarial activity against Plasmodium cynomolgi infected in rhesus monkey assessed as disease cure at 1 mg/kg administered daily for 7 days; format: functional, organism-based; parameters: dose 1 mg/kg
Summary of the method: (§2)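 Rhesus monkeys infected with P. cynomolgi, dosed once daily for 7 days at each listed mg/kg level. Cures were recorded as the number of monkeys cured over the number treated.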

Plasmodium cynomolgi [11] = test: Antimalarial activity against Plasmodium cynomolgi infected in rhesus monkey at 0.25 mg/kg administered daily for 7 days; format: functional, organism-based; parameters: dose 0.25 mg/kg; summary of the method: as §2
Mus musculus [12] = test: Toxicity in mouse infected with Plasmodium berghei assessed as animal death at 320 mg/kg, sc; format: organism-based; parameters: dose 320 mg/kg, route subcutaneous; conditions: in vivo
Mus musculus [13] = test: Toxicity in mouse infected with Plasmodium berghei assessed as animal death at 160 mg/kg, sc; format: organism-based; parameters: dose 160 mg/kg, route subcutaneous; conditions: in vivo
Plasmodium berghei [14] = test: Antimalarial activity against Plasmodium berghei infected in mouse assessed as change in mean survival time at 320 mg/kg, sc by Rane test; format: functional; conditions: route subcutaneous; summary of the method: as §1
Plasmodium berghei [15] = test: Antimalarial activity against Plasmodium berghei infected in mouse assessed as change in mean survival time at 160 mg/kg, sc by Rane test; format: functional; conditions: route subcutaneous; summary of the method: as §1
Plasmodium cynomolgi [16] = test: Antimalarial activity against Plasmodium cynomolgi infected in rhesus monkey assessed as disease cure at 0.5 mg/kg administered daily for 7 days; format: functional, organism-based; parameters: dose 0.5 mg/kg; summary of the method: as §2
Plasmodium berghei [17] = test: Antimalarial activity against Plasmodium berghei infected in mouse assessed as change in mean survival time at 640 mg/kg, sc by Rane test; format: functional; conditions: route subcutaneous; summary of the method: as §1

Row | Structure (SMILES) | MST (Plasmodium berghei [1]) [days] | Activity (Plasmodium berghei [2]) | Activity (Plasmodium berghei [3]) | MST (Plasmodium berghei [4]) [days] | MST (Plasmodium berghei [5]) [days] | Activity (Mus musculus [6]) | Activity (Plasmodium berghei [7]) | Activity (Plasmodium cynomolgi [8]) | Activity (Plasmodium cynomolgi [9]) | Activity (Plasmodium cynomolgi [10]) | Activity (Plasmodium cynomolgi [11]) | Activity (Mus musculus [12]) | Activity (Mus musculus [13]) | MST (Plasmodium berghei [14]) [days] | MST (Plasmodium berghei [15]) [days] | Activity (Plasmodium cynomolgi [16]) | MST (Plasmodium berghei [17]) [days]
1 | COc1cc([N+](=O)[O-])c2nccc(Oc3ccc(Cl)cc3)c2c1 | 3.5 | Active | Active | 10.1 | 6.1 | Non-toxic | Active | inactive | – | – | – | – | – | – | – | – | –
2 | COc1cc(NC(C)CCCCN)c2nccc(C)c2c1.O=P(O)(O)O (centres undefined) | 5.8 | Active | Active | 10.4 | 7 | Non-toxic | Active | – | inactive | Active | – | – | – | – | – | – | –
3 | COc1cc(NC(C)CCCN)c2ncccc2c1 (centres undefined) [PRIMAQUINE] | – | – | – | 9.4 | 5 | Toxic | – | – | – | Active | inactive | Toxic | Toxic | – | – | – | –
4 | COc1cc(NCCCN)c2nccc(C)c2c1.Cl | – | – | – | – | – | Toxic | – | – | – | – | inactive | – | – | 5.5 | 3.9 | – | –
5 | COc1cc(NC(C)CCCN)c2nccc(C)c2c1 (centres undefined) | – | – | Active | 5.5 | – | Toxic | – | – | – | Active | – | – | – | 10.1 | 9 | Active | –
6 | COc1cc(NC(C)CCCN)c2nccc(SC)c2c1 (centres undefined) | 0.1 | inactive | inactive | 1.3 | 0.1 | – | – | inactive | – | – | – | – | – | 6.7 | 3.5 | – | 8.1
